Assays:
Homo sapiens = species: Homo sapiens; assay: Stabilization of 5'Dabcyl/3'FAM labeled human telomeric sequence G-quadruplex DNA assessed as increase in melting temperature at 2.5 uM pretreated for 5 mins at 30 degreeC followed by 5 mins incubation at 95 degreeC by fluorescence assay
Outline: (§1)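 FRET melting in LiP buffer (10 mM LiOH, 50 mM KCl, pH 7.0 with H3PO4), ex 488 nm, em 520 nm. Samples were held 5 min at 30 °C, heated at 1 °C/min to 95 °C, held 5 min, then re-annealed. Tm came from first derivatives; ΔTm = shift with ligand at 2.5; at least three runs.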

[1] = Stabilization of 5'Dabcyl/3'FAM labeled duplex DNA (unknown origin) assessed as increase in melting temperature at 2.5 uM pretreated for 5 mins at 30 degreeC followed by 5 mins incubation at 95 degreeC by fluorescence assay; outline: as §1
CCRF-CEM = assay: Growth inhibition of human CCRF-CEM cells incubated for 48 hrs by sulforhodamine B assay; format: functional
RPMI-8226 = assay: Growth inhibition of human RPMI8226 cells incubated for 48 hrs by sulforhodamine B assay; format: functional; conditions: RPMI-8226, 48 h
SR = assay: Growth inhibition of human SR cells incubated for 48 hrs by sulforhodamine B assay; format: functional
A549 = assay: Growth inhibition of human A549/ATCC cells incubated for 48 hrs by sulforhodamine B assay; format: functional; conditions: A549, 48 h
EKVX = assay: Growth inhibition of human EKVX cells incubated for 48 hrs by sulforhodamine B assay; format: functional
HOP-62 = assay: Growth inhibition of human HOP62 cells incubated for 48 hrs by sulforhodamine B assay; format: functional; conditions: HOP-62, 48 h
HOP-92 = assay: Growth inhibition of human HOP92 cells incubated for 48 hrs by sulforhodamine B assay; format: functional; conditions: HOP-92, 48 h
NCI-H226 = assay: Growth inhibition of human NCI-H226 cells incubated for 48 hrs by sulforhodamine B assay; format: functional; conditions: NCI-H226, 48 h
NCI-H23 = assay: Growth inhibition of human NCI-H23 cells incubated for 48 hrs by sulforhodamine B assay; format: functional; conditions: NCI-H23, 48 h
NCI-H322M = assay: Growth inhibition of human NCI-H322M cells incubated for 48 hrs by sulforhodamine B assay; format: functional
COLO 205 = assay: Growth inhibition of human COLO205 cells incubated for 48 hrs by sulforhodamine B assay; format: functional; conditions: COLO 205, 48 h
HCC 2998 = assay: Growth inhibition of human HCC2998 cells incubated for 48 hrs by sulforhodamine B assay; format: functional; conditions: HCC 2998, 48 h
HCT-116 = assay: Growth inhibition of human HCT116 cells incubated for 48 hrs by sulforhodamine B assay; format: functional; conditions: HCT-116, 48 h
HCT-15 = assay: Growth inhibition of human HCT15 cells incubated for 48 hrs by sulforhodamine B assay; format: functional; conditions: HCT-15, 48 h
HT-29 = assay: Growth inhibition of human HT-29 cells incubated for 48 hrs by sulforhodamine B assay; format: functional; conditions: HT-29, 48 h
SW-620 = assay: Growth inhibition of human SW620 cells incubated for 48 hrs by sulforhodamine B assay; format: functional; conditions: SW-620, 48 h
SF-268 = assay: Growth inhibition of human SF268 cells incubated for 48 hrs by sulforhodamine B assay; format: functional; conditions: SF-268, 48 h
SF-295 = assay: Growth inhibition of human SF295 cells incubated for 48 hrs by sulforhodamine B assay; format: functional; conditions: SF-295, 48 h
SNB-19 = assay: Growth inhibition of human SNB19 cells incubated for 48 hrs by sulforhodamine B assay; format: functional; conditions: SNB-19, 48 h
SNB-75 = assay: Growth inhibition of human SNB75 cells incubated for 48 hrs by sulforhodamine B assay; format: functional; conditions: SNB-75, 48 h
LOX IMVI = assay: Growth inhibition of human LOXIMVI cells incubated for 48 hrs by sulforhodamine B assay; format: functional
M14 = assay: Growth inhibition of human M14 cells incubated for 48 hrs by sulforhodamine B assay; format: functional; conditions: M14, 48 h
MDA-MB-435 = assay: Growth inhibition of human MDA-MB-435 cells incubated for 48 hrs by sulforhodamine B assay; format: functional; conditions: MDA-MB-435, 48 h
SK-MEL-2 = assay: Growth inhibition of human SK-MEL-2 cells incubated for 48 hrs by sulforhodamine B assay; format: functional; conditions: SK-MEL-2, 48 h
SK-MEL-28 = assay: Growth inhibition of human SK-MEL-28 cells incubated for 48 hrs by sulforhodamine B assay; format: functional; conditions: SK-MEL-28, 48 h
SK-MEL-5 = assay: Growth inhibition of human SK-MEL-5 cells incubated for 48 hrs by sulforhodamine B assay; format: functional; conditions: SK-MEL-5, 48 h
UACC-257 = assay: Growth inhibition of human UACC257 cells incubated for 48 hrs by sulforhodamine B assay; format: functional; conditions: UACC-257, 48 h
UACC-62 = assay: Growth inhibition of human UACC62 cells incubated for 48 hrs by sulforhodamine B assay; format: functional; conditions: UACC-62, 48 h
OVCAR-3 = assay: Growth inhibition of human OVCAR3 cells incubated for 48 hrs by sulforhodamine B assay; format: functional; conditions: OVCAR-3, 48 h
OVCAR-4 = assay: Growth inhibition of human OVCAR4 cells incubated for 48 hrs by sulforhodamine B assay; format: functional; conditions: OVCAR-4, 48 h
OVCAR-5 = assay: Growth inhibition of human OVCAR5 cells incubated for 48 hrs by sulforhodamine B assay; format: functional; conditions: OVCAR-5, 48 h
OVCAR-8 = assay: Growth inhibition of human OVCAR8 cells incubated for 48 hrs by sulforhodamine B assay; format: functional; conditions: OVCAR-8, 48 h
786-0 = assay: Growth inhibition of human 786-0 cells incubated for 48 hrs by sulforhodamine B assay; format: functional; conditions: 786-0, 48 h
ACHN = assay: Growth inhibition of human ACHN cells incubated for 48 hrs by sulforhodamine B assay; format: functional
RXF 393 = assay: Growth inhibition of human RXF393 cells incubated for 48 hrs by sulforhodamine B assay; format: functional; conditions: RXF 393, 48 h
SN12C = assay: Growth inhibition of human SN12C cells incubated for 48 hrs by sulforhodamine B assay; format: functional
TK-10 = assay: Growth inhibition of human TK10 cells incubated for 48 hrs by sulforhodamine B assay; format: functional; conditions: TK-10, 48 h
UO-31 = assay: Growth inhibition of human UO31 cells incubated for 48 hrs by sulforhodamine B assay; format: functional; conditions: UO-31, 48 h
DU-145 = assay: Growth inhibition of human DU145 cells incubated for 48 hrs by sulforhodamine B assay; format: functional; conditions: DU-145, 48 h
MDA-MB-231 = assay: Growth inhibition of human MDA-MB-231 cells incubated for 48 hrs by sulforhodamine B assay; format: functional; conditions: MDA-MB-231, 48 h
BT-549 = assay: Growth inhibition of human BT549 cells incubated for 48 hrs by sulforhodamine B assay; format: functional; conditions: BT-549, 48 h
T47D = assay: Growth inhibition of human T47D cells incubated for 48 hrs by sulforhodamine B assay; format: functional

Structure (SMILES): COc1ccccc1CNCCCN1C(=O)c2ccc3c4c(ccc(c24)C1=O)C(=O)N(CCCCNCCCN)C3=O
- ΔTm (Homo sapiens): 22.2 °C
- ΔTm [1]: 9.1 °C
- GI50 (CCRF-CEM): 700 nM
- GI50 (RPMI-8226): 1950 nM
- GI50 (SR): 38 nM
- GI50 (A549): 1580 nM
- GI50 (EKVX): 2060 nM
- GI50 (HOP-62): 2980 nM
- GI50 (HOP-92): 2040 nM
- GI50 (NCI-H226): 2260 nM
- GI50 (NCI-H23): 747 nM
- GI50 (NCI-H322M): 2140 nM
- GI50 (COLO 205): 690 nM
- GI50 (HCC 2998): 810 nM
- GI50 (HCT-116): 742 nM
- GI50 (HCT-15): 4460 nM
- GI50 (HT-29): 998 nM
- GI50 (SW-620): 641 nM
- GI50 (SF-268): 1660 nM
- GI50 (SF-295): 3660 nM
- GI50 (SNB-19): 1320 nM
- GI50 (SNB-75): 16700 nM
- GI50 (LOX IMVI): 1030 nM
- GI50 (M14): 1900 nM
- GI50 (MDA-MB-435): 960 nM
- GI50 (SK-MEL-2): 1090 nM
- GI50 (SK-MEL-28): 1630 nM
- GI50 (SK-MEL-5): 730 nM
- GI50 (UACC-257): 916 nM
- GI50 (UACC-62): 1100 nM
- GI50 (OVCAR-3): 338 nM
- GI50 (OVCAR-4): 713 nM
- GI50 (OVCAR-5): 3050 nM
- GI50 (OVCAR-8): 826 nM
- GI50 (786-0): 2280 nM
- GI50 (ACHN): 3720 nM
- GI50 (RXF 393): 886 nM
- GI50 (SN12C): 947 nM
- GI50 (TK-10): 2620 nM
- GI50 (UO-31): 3520 nM
- GI50 (DU-145): 1600 nM
- GI50 (MDA-MB-231): 2680 nM
- GI50 (BT-549): 2230 nM
- GI50 (T47D): 1300 nM

Structure (SMILES): COc1ccccc1CNCCCN1C(=O)c2ccc3c4c(ccc(c24)C1=O)C(=O)N(CCCNCCCCN)C3=O
- ΔTm (Homo sapiens): 29 °C
- ΔTm [1]: 12.2 °C
- GI50 (CCRF-CEM): 275 nM
- GI50 (RPMI-8226): 394 nM
- GI50 (SR): 76 nM
- GI50 (A549): 258 nM
- GI50 (EKVX): 866 nM
- GI50 (HOP-62): 290 nM
- GI50 (HOP-92): 273 nM
- GI50 (NCI-H226): 808 nM
- GI50 (NCI-H23): 193 nM
- GI50 (COLO 205): 110 nM
- GI50 (HCC 2998): 149 nM
- GI50 (HCT-116): 185 nM
- GI50 (HCT-15): 165 nM
- GI50 (HT-29): 188 nM
- GI50 (SW-620): 155 nM
- GI50 (SF-268): 268 nM
- GI50 (SF-295): 448 nM
- GI50 (SNB-19): 292 nM
- GI50 (SNB-75): 304 nM
- GI50 (LOX IMVI): 188 nM
- GI50 (M14): 343 nM
- GI50 (MDA-MB-435): 184 nM
- GI50 (SK-MEL-2): 223 nM
- GI50 (SK-MEL-28): 313 nM
- GI50 (SK-MEL-5): 153 nM
- GI50 (UACC-257): 163 nM
- GI50 (UACC-62): 175 nM
- GI50 (OVCAR-3): 293 nM
- GI50 (OVCAR-4): 155 nM
- GI50 (OVCAR-5): 944 nM
- GI50 (OVCAR-8): 231 nM
- GI50 (786-0): 616 nM
- GI50 (ACHN): 535 nM
- GI50 (RXF 393): 582 nM
- GI50 (SN12C): 280 nM
- GI50 (UO-31): 1860 nM
- GI50 (DU-145): 853 nM
- GI50 (MDA-MB-231): 204 nM
- GI50 (BT-549): 1180 nM
- GI50 (T47D): 215 nM

Structure (SMILES): COc1ccccc1CNCCCN1C(=O)c2ccc3c4c(ccc(c24)C1=O)C(=O)N(CCCNCCNCCCN)C3=O
- ΔTm (Homo sapiens): 22 °C
- ΔTm [1]: 10.4 °C
- GI50 (CCRF-CEM): 317 nM
- GI50 (RPMI-8226): 10900 nM
- GI50 (SR): 898 nM
- GI50 (A549): 3010 nM
- GI50 (EKVX): 4170 nM
- GI50 (HOP-62): 2460 nM
- GI50 (HOP-92): 6700 nM
- GI50 (NCI-H226): 2990 nM
- GI50 (NCI-H23): 1720 nM
- GI50 (HCC 2998): 2250 nM
- GI50 (HCT-116): 717 nM
- GI50 (HCT-15): 12200 nM
- GI50 (HT-29): 2070 nM
- GI50 (SW-620): 1740 nM
- GI50 (SF-268): 2100 nM
- GI50 (SF-295): 2770 nM
- GI50 (SNB-19): 2180 nM
- GI50 (SNB-75): 3070 nM
- GI50 (LOX IMVI): 2100 nM
- GI50 (M14): 2070 nM
- GI50 (MDA-MB-435): 2070 nM
- GI50 (SK-MEL-2): 2670 nM
- GI50 (SK-MEL-28): 3030 nM
- GI50 (SK-MEL-5): 1570 nM
- GI50 (UACC-257): 2530 nM
- GI50 (UACC-62): 1680 nM
- GI50 (OVCAR-3): 2160 nM
- GI50 (OVCAR-4): 466 nM
- GI50 (OVCAR-5): 5240 nM
- GI50 (OVCAR-8): 2080 nM
- GI50 (ACHN): 4450 nM
- GI50 (RXF 393): 1650 nM
- GI50 (SN12C): 2090 nM
- GI50 (TK-10): 6650 nM
- GI50 (UO-31): 10800 nM
- GI50 (DU-145): 3650 nM
- GI50 (MDA-MB-231): 2090 nM
- GI50 (BT-549): 2580 nM
- GI50 (T47D): 1510 nM
